# Screens (PubChem BioAssay)
# SIAE inh: human SIAE inhibitors, primary screen, biochemical, fluorescence polarization, FP-Rh probe, 1536-well HTS. Sialate O-acetylesterase (Homo sapiens), Q9HAT2. SIAE FP-Rh probe binding. inhibition, % at 9.66 µM. hit rate 0.69% among 370,000. AID 1053197, 2014;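 active means inhibition above a cutoff: mean of compounds within the control limits plus 3 SD of those, cut at about 17% in these data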;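 further: 0% = plate median of compound wells and 100% = probe without SIAE protein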
# mABHD4 FP: ABHD4 inhibitors, primary screen, biochemical, fluorescence polarization, mouse; purified mABHD4, FP-Rh probe fluorescence polarization; hit rate 0.54% among 370,000; inhibition, % at 8.92 µM; AID 720543, 2013;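 active means inhibition exceeding the mean over every tested compound plus 3 SD, cut at about 30% in these data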;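 further: 0% = plate median of compound wells and 100% = S159A mutant with DMSO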
# Target sequence (Q8VD66 whole entry, looked up): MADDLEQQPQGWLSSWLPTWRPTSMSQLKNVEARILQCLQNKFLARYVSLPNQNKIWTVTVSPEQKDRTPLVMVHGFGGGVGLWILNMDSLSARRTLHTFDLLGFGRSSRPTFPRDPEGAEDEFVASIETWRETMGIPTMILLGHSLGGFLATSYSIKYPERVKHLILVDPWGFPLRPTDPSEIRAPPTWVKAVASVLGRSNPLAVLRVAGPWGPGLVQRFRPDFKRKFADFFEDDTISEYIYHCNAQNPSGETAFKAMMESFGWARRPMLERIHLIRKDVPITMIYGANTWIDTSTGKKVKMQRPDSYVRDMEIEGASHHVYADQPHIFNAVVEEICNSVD
#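 Test system: mABHD4 protein | Buffer or medium: HEPES pH 7.0 buffer, 150 mM NaCl, 0.01% Pluronic F-127 | Probe or stimulus: FP-Rh fluorescent activity-based probe, added after compound pre-incubation | Timing: Pre-incubation 45 min, probe exposure 60 min, at 25 °C | Technique: Fluorescence polarization, excitation 525 nm, emission 598 nm, BODIPY TMR filters | Repeats: Single well per compound (singlicate)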
# HTRA1 inh: HTRA1 serine protease inhibitors, primary screen, biochemical, fluorescence polarization, HTS | inhibition, % at 5.96 µM | recombinant HTRA1, FP-rhodamine activity-based probe | Q92743 | hit rate 0.5% among 340,000; in the data active means inhibition above about 36%;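 further: 0% = enzyme with DMSO and 100% = wells lacking enzyme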
# Tn6 DDE FP: inhibitors of Tn6 peptide binding to fibrin DD(E), primary screen, biochemical, fluorescence polarization, human fibrin, Tn6 probe; Fibrinogen beta chain (Homo sapiens), P02675; Fibrin DD(E) TRITC-Tn6 fluorescence polarization displacement; inhibition, % at 8.3 µM; hit rate 0.21% among 370,000; AID 720509, 2013;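 active means inhibition above a per-campaign cutoff: mean of compounds within control limits plus 3 SD, cut at about 15% in these data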;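 further: 0% = median of all compound wells on the plate and 100% = blocking peptide control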
# TCR CD3 inh: inhibitors of human TCR-CD3 interaction, primary screen, biochemical, fluorescence, TAMRA-labeled TCR probe; T-cell receptor (TCR); inhibition, % at 9.4 µM; hit rate 0.37% among 360,000; AID 651800, 2012; in the data active means inhibition above about 19%;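 further: recombinant mutant TCR 2C K166C tagged with TAMRA read by polarization; 0% = receptor in buffer alone and 100% = receptor with positive control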
# Tn7 DDE FP: inhibitors of Tn7 peptide binding to fibrin DD(E), primary screen, biochemical, fluorescence polarization, human fibrin, Tn7 probe | FP displacement of FITC-Tn7 peptide from fibrin DD(E); 0% = median of compound wells per plate | inhibition, % at 8.3 µM | hit rate 0.13% among 370,000 | AID 720508, 2013;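 active means inhibition above the mean of compounds falling within the control limits plus 3 SD of them, cut at about 14% in these data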;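 further: 0% = plate median of compound wells and 100% = 10 µM Aha-Tn7 peptide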
#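 System: human fibrin DD(E); quantity: Fibrin-DD(E) at 2 µM final; also added: fluorescent Tn7 probe at 0.1 µM; compound dosing: single nominal test concentration of 8.3 µM per compound; schedule: 10 min preincubation, 3 h with tracer, room temperature; detection: fluorescence polarization of the labelled Tn7 tracer; repeats: one replicate per compound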
# Tn7 DDE conf: inhibitors of Tn7 peptide binding to fibrin DD(E), confirmation, biochemical, fluorescence polarization, human fibrin, Tn7 probe; inhibition, % at 8.3 µM; hit rate 5% among 460; shares compounds with Tn7 DDE FP; FP displacement of TRITC-Tn7 peptide from DD(E); 0% set at plate's compound-well median;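 active means inhibition above the campaign cutoff, the mean of compounds within control limits plus 3 SD, cut at about 14% in these data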;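 further: 100% = median FP of high control wells holding Aha-Tn7 inhibitor peptide; displacers lower polarization since freed probe rises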
# Tn7 DDE ctr: DD(E)-Tn7 binding inhibition, counter-screen; hit rate 3% among 460; fibrin DD(E), TRITC-Tn7 probe displacement, fluorescence polarization; AID 720633; shares compounds with Tn7 DDE FP; inhibition, % at 8.3 µM;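 active means inhibition above the cutoff, the mean of compounds lying between the control bounds plus 3 SD of those compounds, cut at about 17% in these data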;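 further: 0% = median of compound sample wells and 100% = excess unlabeled Aha-Tn7 peptide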
# Active calls of the source: *; / = not tested or not shown. The list is not random: actives were taken first. Their share in the collection is about 1.8%.
SMILES,SIAE inh,mABHD4 FP,HTRA1 inh,Tn6 DDE FP,TCR CD3 inh,Tn7 DDE FP,Tn7 DDE conf,Tn7 DDE ctr
Cc1ccc(CN2CCCC2(C)C(=O)NC(C)C)cc1 (configuration not stated),1,-7,/,3,-2,14*,2,3
CCc1ccccc1NC(=O)NCc1ccccn1,-8,0,3,-1,-1,2,/,/
O=C(NC1CCCCN(Cc2cccc(F)c2)C1=O)c1cccc(C(F)(F)F)c1 (configuration not stated),6,-3,/,-5,/,-3,/,/
Cc1cc(NC(=O)COC(=O)c2ccc(OC(F)(F)F)cc2)no1,-2,-5,-5,3,-4,16*,8,2
CCCOc1ccc(/C=N/Nc2ccccc2[N+](=O)[O-])c(O)c1,13,-1,7,-9,1,-4,/,/
COc1cc2ncnc(NCc3ccc(C)cc3)c2cc1OC,-2,2,-6,5,3,14*,4,-3
C=CCN(Cc1ccc2c(c1)OCO2)C(C#CCCCC)C(C)C (configuration not stated),2,3,/,5,/,-1,/,/
O=c1c2sccc2[nH]c(=S)n1Cc1ccccc1,5,1,2,3,2,-2,/,/
CCN(CC)S(=O)(=O)c1cccc(-c2nnc(SCc3ncc(-c4ccccc4)o3)n2C)c1,-5,5,-4,5,1,15*,-4,-10
COc1ccc2ccccc2c1/C=N/NC(=O)c1ccc(C)nc1,-2,-9,-1,-8,0,-3,/,/
O=C(c1sccc1Cl)N1CCC(n2nnc3ncccc32)CC1,-3,5,/,8,/,-5,/,/
c1nc(NCC2CCOC2)c2cc(-c3ccc4c(c3)OCO4)ccc2n1 (configuration not stated),-28,-3,/,-13,/,-1,/,/
O=C(Nc1ccc(F)cc1F)Nc1sccc1-c1nc2ccccc2s1,-34,-28,-31,-1,0,15*,8,1
COc1ccc(S(=O)(=O)N2CCOCC2)cc1NC(=O)CCOc1ccc(C(C)(C)C)cc1,-12,-6,-5,4,5,15*,6,-3
Cc1cccn2c(=O)c(/C=C(\C#N)C(=O)NCc3ccccc3)c(N3CCC(C(N)=O)CC3)nc12,-2,4,-5,5,10,16*,6,2
Cn1cc(/C=N/NC(=O)c2cc3cc(Br)ccc3o2)c2ccccc21,2,-6,/,-5,-9,-5,/,/
O=C(CN1CCN(c2ccccn2)CC1)N(c1ccccc1)c1ccc2ccccc2c1,0,-6,-8,-4,0,15*,-1,-6
N#Cc1cccc(OC[C@@H](O)CN2CCC(C(O)(c3ccccc3)c3ccccc3)CC2)c1,-6,14,/,1,/,-7,/,/
CC(=O)NNC(=S)NC(=O)c1ccccc1,0,8,0,3,7,5,/,/
CCOC(=O)c1sc2nc3n(c(=O)c2c1C)CCC3,6,-3,-4,8,-3,15*,3,2
Cc1cc2oc(=O)cc(-c3cc4ccccc4o3)c2cc1O,-37,-30,-35,-4,-4,0,/,/
O=C(NNC(=O)c1ccccc1-n1cccc1)c1cncc(Br)c1,12,-6,0,0,-3,16*,7,2
COc1ccccc1CNC(=O)NNC(=O)CCn1nc(C)c([N+](=O)[O-])c1C,-11,-1,/,-3,/,-3,/,/
C#CCN1CC(COc2ccccc2)Oc2cccc(Oc3ccc(OC)cc3)c2S1(=O)=O (configuration not stated),-3,-8,/,-3,5,14*,-4,-10
CCOc1ccc(Oc2c(Cl)cnn(Cc3cccc4ccccc34)c2=O)cc1,2,-2,/,3,/,2,/,/
SMILES,SIAE inh,mABHD4 FP,HTRA1 inh,Tn6 DDE FP,TCR CD3 inh,Tn7 DDE FP,Tn7 DDE conf,Tn7 DDE ctr
O=C(NCCNS(=O)(=O)c1ccccc1)N1CCOCC1,5,2,0,-1,2,15*,1,4
Cc1ccccc1OCC(=O)Nc1ccncc1,9,-1,-1,4,13,3,/,/
CCN(CC)C(=O)CC[C@H]1CC[C@]2(CCCN(C(=O)c3ccc4ccccc4n3)C2)O1,-3,2,/,1,/,-3,/,/
COc1ccc(Cn2cc(CN3[C@@H](CC(C)C)COc4cccc(F)c4S3(=O)=O)nn2)cc1,-6,-1,/,-1,/,1,/,/
O=C1CCCc2cc3c(cc21)CC1(C3)Cc2cc3c(cc2C1)C(=O)CCC3,6,-10,-9,5,1,14*,8,2
CCOc1ccc(/C=N/n2c(SC)nnc(C(C)(C)C)c2=O)cc1,-2,9,0,0,0,15*,0,1
CCOc1ccc(NC(=O)CCN2CCCCC2)cc1,1,-4,0,-7,3,16*,4,4
CN1CC=C(c2ccccc2)N(c2ccc(Cl)cc2)C1=O,0,-2,/,-3,/,-1,/,/
Cc1ccc(-c2cnc(NCc3cc4c(cc3[N+](=O)[O-])OCO4)n2C)cc1C,1,14,-2,-6,-3,3,/,/
O=C(OCCN1C(=O)c2cccc3c(N4CCOCC4)ccc(c23)C1=O)c1ccccc1Cl,-1,-11,-40,-2,4,33*,-2,-6
COc1ccc(S(=O)(=O)N2CCN(CC(=O)NCCc3cccs3)CC2)cc1,1,2,5,5,4,15*,-3,-7
O=C(NCc1ccc(Cl)cc1)c1ccc(Cn2cc(C(F)(F)F)ccc2=O)cc1,-2,-5,-19,-3,9,49*,27*,-6
